Test results published in paper PMC7578760 (iScience, 2020).

Tested on: CIC
Experiment: Nuclear/cytoplasmic distribution of CIC
Type: cell-based, human
Details: 293T and MCF7; FGF 10 ng/mL or EGF 75 ng/mL, time course
Summary of the method: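 293T and MCF7 cells grown in high-glucose DMEM with 10% FBS and penicillin-streptomycin. Endogenous CIC: cells exposed to 10 ng/mL FGF or 75 ng/mL EGF for indicated times. Exogenous CIC: cells transfected with HA-CIC plasmid for 48 h, then FGF 10 ng/mL for 0, 1, 2 h. Cells separated into nuclear and cytoplasmic fractions; CIC in each fraction detected by western blot.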

B1: EGF: mitogen, 75 ng/mL (protein, UniProt P01133 23-1207, looked up)
Pro-epidermal growth factor: PQHWSCPEGTLAGNGNSTCVGPAPFLIFSHGNSIFRIDTEGTNYEQLVVDAGVSVIMDFHYNEKRIYWVDLERQLLQRVFLNGSRQERVCNIEKNVSGMAINWINEEVIWSNQQEGIITVTDMKGNNSHILLSALKYPANVAVDPVERFIFWSSEVAGSLYRADLDGVGVKALLETSEKITAVSLDVLDKRLFWIQYNREGSNSLICSCDYDGGSVHISKHPTQHNLFAMSLFGDRIFYSTWKMKTIWIANKHTGKDMVRINLHSSFVPLGELKVVHPLAQPKAEDDTWEPEQKLCKLRKGNCSSTVCGQDLQSHLCMCAEGYALSRDRKYCEDVNECAFWNHGCTLGCKNTPGSYYCTCPVGFVLLPDGKRCHQLVSCPRNVSECSHDCVLTSEGPLCFCPEGSVLERDGKTCSGCSSPDNGGCSQLCVPLSPVSWECDCFPGYDLQLDEKSCAASGPQPFLLFANSQDIRHMHFDGTDYGTLLSQQMGMVYALDHDPVENKIYFAHTALKWIERANMDGSQRERLIEEGVDVPEGLAVDWIGRRFYWTDRGKSLIGRSDLNGKRSKIITKENISQPRGIAVHPMAKRLFWTDTGINPRIESSSLQGLGRLVIASSDLIWPSGITIDFLTDKLYWCDAKQSVIEMANLDGSKRRRLTQNDVGHPFAVAVFEDYVWFSDWAMPSVMRVNKRTGKDRVRLQGSMLKPSSLVVVHPLAKPGADPCLYQNGGCEHICKKRLGTAWCSCREGFMKASDGKTCLALDGHQLLAGGEVDLKNQVTPLDILSKTRVSEDNITESQHMLVAEIMVSDQDDCAPVGCSMYARCISEGEDATCQCLKGFAGDGKLCSDIDECEMGVPVCPPASSKCINTEGGYVCRCSEGYQGDGIHCLDIDECQLGEHSCGENASCTNTEGGYTCMCAGRLSEPGLICPDSTPPPHLREDDHHYSVRNSDSECPLSHDGYCLHDGVCMYIEALDKYACNCVVGYIGERCQYRDLKWWELRHAGHGQQQKVIVVAVCVVVLVMLLLLSLWGAHYYRTQKLLSKNPKNPYEESSRDVRSRRPADTEDGMSSCPQPWFVVIKEHQDLKNGGQPVAGEDGQAADGSMQPTSWRQEPQLCGMGTEQGCWIPVSSDKGSCPQVMERSFHMPSYGTQTLEGGVEKPHSLLSANPLWQQRALDPPHQMELTQ
modifications: Pro-epidermal growth factor
cytosolic fraction of CIC: time-dependent increase in the cytosolic fraction of CIC
nuclear fraction of CIC: concomitant drop of the nuclear fraction
